Compound activity deposited in PubChem BioAssay by several laboratories.
Hits are enriched below; roughly 5.1% of the tested compounds scored in any of these assays.
STAT3 act-1: STAT3 signaling activation. 0.91% of 190,000 active. U3A cells, IL-6 STAT3-luciferase reporter, luminescence; 100% = signal with IL-6 EC80 alone. activation (% of control), % at 5.6 µM;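 active means activation above the screen-wide mean of compound activation plus 3 SD, cut at about 130% in these data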;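 further: 0% = background luminescence of wells with medium and substrate only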
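Assay system – human STAT1-deficient U3A cells with stable STAT3-luciferase reporter · Also added – IL-6 (33 ng/mL) · Schedule – compound 1 h, then IL-6 6 h at 37 °C · Technique – reporter luminescence signal · Evaluation – % activation versus median of IL-6-stimulated wells · Benchmarks – IL-6-only wells as 100% reference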
NF-kB neuron act: raises NF-kB expression in human neuronal cells; AID 1239; NF-kB reporter expression; stronger effect = higher value; 1.6% of 190,000 active; fold change at 12.5 µM; in the data active means fold change above about 3.3
STAT1 act-1: activators of IFN-gamma induced STAT1 signaling; AID 932; activation (% of control), % at 5.5 µM; 2.6% of 200,000 active; NIH 3T3 STAT1-luciferase reporter, luminescence; 100% = IFN-gamma alone, no compound;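 active means activation above the screen-wide mean activation plus 3 SD, cut at about 130% in these data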;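 further: raw ratio to IFN-gamma control signal so 100% means no change and 0% no light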
APP 5'UTR act: activates APP 5'UTR luciferase reporter; SH-SY5Y APP 5'UTR luciferase reporter, luminescence; zero percent = DMSO vehicle wells; activation, % at 2 µM; 1% of 190,000 active; AID 1276;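 active means activation above a set limit, based on mean plus 3 SD of controls, cut at about 140% in these data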
STAT1 blocker: STAT1 signaling inhibition; NIH 3T3 STAT1-luciferase reporter, IFN-gamma, luminescence; 0.35% of 200,000 active; AID 920; inhibition, % at 5.5 µM;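 active means inhibition above a set limit, the mean inhibition across all tested compounds plus 3 SD, cut at about 34% in these data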;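 further: 0% = IFN-gamma with DMSO and 100% = IFN-gamma with 300 µM nifuroxazide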
STAT3 inh-1: inhibitors of IL-6 induced STAT3 signaling | U3A cells, IL-6 STAT3-luciferase reporter, luminescence; host cell line lacks STAT1 | inhibition, % at 5.5 µM | 0.89% of 190,000 active | AID 862;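 active means inhibition above the mean inhibition across all screened compounds plus 3 SD, cut at about 44% in these data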;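 further: 0% = DMSO only wells and 100% = 100 µM nifuroxazide control wells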
STAT3 inh-2: confirmation of STAT3 signaling inhibitors; shares compounds with STAT3 inh-1; U3A cells, IL-6 STAT3 luciferase reporter, luminescence; cell line lacks STAT1; inhibition, % at 5.7 µM; 45% of 1,200 active; AID 1265;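 active means inhibition above the hit cutoff computed for the primary STAT3 screen, cut at about 44% in these data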;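 further: 0% = IL-6 plus DMSO and 100% = IL-6 plus nifuroxazide control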
NFkB inh 2: NF-kappaB inhibition in STAT3 inhibitor counter-screen | shares compounds with STAT3 inh-1 | HEK293T NF-kB luciferase reporter, TNF-alpha induced | inhibition, % at 5.7 µM | 36% of 1,200 active | AID 1308;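 active means inhibition above the mean of solvent-only control wells plus 3 SD, cutoff set per campaign, cut at about 13% in these data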;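 further: 0% = TNF-alpha with DMSO and 100% = TNF-alpha with MG high control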
STAT1 inh 2: STAT1 inhibition in STAT3 inhibitor counter-screen; NIH 3T3 STAT1-luciferase reporter, IFN-gamma induced, luminescence; inhibition, % at 5.7 µM; 27% of 1,200 active; shares compounds with STAT3 inh-1;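 active means inhibition above the mean plus 3 SD of solvent-only control wells, limit set per screening run, cut at about 16% in these data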;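 further: 0% = DMSO with IFN-gamma and 100% = nifuroxazide control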
STAT3 act-2: STAT3 activation, confirmation assay. U3A STAT3-luciferase reporter, IL-6 potentiation, luminescence; U3A cells lack STAT1; 100 means same as IL-6 alone. 64% of 1,200 active. potentiation (% of control), % at 5.7 µM. AID 1267. shares compounds with STAT3 act-1;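 active means percent activation of the STAT3 luciferase reporter above a set limit taken from the earlier primary screen, cut at about 130% in these data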;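 further: 0% = background signal of medium plus substrate and 100% = median of IL-6 with DMSO wells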
NFkB act STAT3ct: counter-screen for STAT3 activators: NF-kappaB activation. activation (% of control), % at 5.7 µM. shares compounds with STAT3 act-1. AID 1309. 11% of 1,200 active. human cells, NF-kappaB reporter activation; in the data active means activation above about 120%;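 further: reporter induced by TNF-alpha stimulation; 100% = median of stimulated DMSO wells and 0% = no signal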
STAT1 act-2: STAT1 activation in STAT3 activator counter-screen; shares compounds with STAT3 act-1; NIH 3T3 STAT1-luciferase reporter, IFN-gamma, luminescence; activation (% of control), % at 5.7 µM; 13% of 1,200 active;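 active means activation above the solvent-only control well mean plus 3 SD, set per screening run, cut at about 120% in these data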;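 further: 100% = IFN-gamma with DMSO median signal so 100% means no change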
STAT1 activ conf: confirmation of STAT1 signaling activators | shares compounds with STAT1 act-1 | NIH 3T3 STAT1-luciferase reporter, IFN-gamma potentiation, luminescence; 100% = IFN-gamma EC80 alone, no compound | activation (% of control), % at 5.7 µM | 97% of 1,200 active | AID 1262;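 active means activation above a set limit carried over from the earlier primary STAT1 screen, cut at about 140% in these data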;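 further: simple ratio to median IFN-gamma plus DMSO wells so 0% means no light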
NFkB act: counter-screen for STAT1 activators: NF-kappaB activation; shares compounds with STAT1 act-1; HEK293T NF-kB luciferase reporter, TNF-alpha stimulated, luminescence; 100% = TNF-alpha with vehicle only; activation (% of control), % at 5.7 µM; 43% of 1,200 active; AID 1306;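 active means activation above the mean of solvent-only control wells plus 3 SD, set per campaign, cut at about 130% in these data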;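 further: TNF-alpha given at a submaximal dose yielding about 80% of full reporter signal; values are well signal over median control so 100% means no change and 0% no light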
STAT3 act 2: human STAT3 activation in STAT1 activator counter-screen. U3A cells STAT3-luciferase reporter, IL-6, luminescence; cells lack STAT1; 100 = IL-6 alone, no compound effect. 46% of 1,200 active. shares compounds with STAT1 act-1. activation (% of control), % at 5.7 µM;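 active means activation above the solvent-only control well mean plus 3 SD, set per plate batch, cut at about 110% in these data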;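 further: 0% = no luminescence and 100% = median IL-6 plus DMSO wells; higher means more STAT3 reporter activation so hits are non-selective activators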
Starred values were filed as active, the others as inactive; nt = not tested or not shown.

SMILES	STAT3 act-1	NF-kB neuron act	STAT1 act-1	APP 5'UTR act	STAT1 blocker	STAT3 inh-1	STAT3 inh-2	NFkB inh 2	STAT1 inh 2	STAT1 activ conf	NFkB act	STAT3 act 2	others
Cc1ccc2nc(-c3ccc(NC(=O)COC(=O)c4ccc([N+](=O)[O-])o4)cc3)sc2c1	55	6*	155*	106	-62	55*	35	-9	-67	170*	99	69
COc1ccc(-c2[nH]ncc2/C=C(/C#N)C(=O)NC2CCCCCC2)cc1	103	0.72	101	5	-1	0	nt	nt	nt	nt	nt	nt
CCCCc1ccc(-c2ccc(C)cc2O)nc1	57	7.2*	156*	203*	-60	51*	17	-37	-113	198*	110	85
CCS(=O)(=O)Nc1cccc(-c2nc3cccnc3s2)c1C	103	1.6	112	32	-14	6	nt	nt	nt	nt	nt	nt
CCOC(=O)C1CCN(Cc2cn(C)nc2-c2ccc(Oc3ccccc3)cc2)CC1	103	0.96	102	2	-4	1	nt	nt	nt	nt	nt	nt
O=C(Nc1cccc(-c2cn3cccnc3n2)c1)c1ccc2c(c1)OCO2	99	0.58	100	16	0	6	nt	nt	nt	nt	nt	nt
Cc1ccc(C)c(NC(=O)c2nc(Cl)ccc2Cl)c1	127	1.2	102	16	-2	-26	nt	nt	nt	nt	nt	nt
O=C(Nc1nc2c(s1)CCCC2)c1ccc(Br)o1	62	6.2*	165*	163*	-72	46*	12	-30	-122	217*	122	99
Cc1nc2ccc(NC(=O)c3cc(S(=O)(=O)N(C)c4ccccc4)ccc3Cl)cc2s1	56	0.81	81	-11	21	55*	64*	26*	27*	nt	nt	nt
CCN(CC)S(=O)(=O)c1ccc(C(=O)OCC(=O)Nc2ccc(-c3nc4ccc(C)cc4s3)cc2)cc1	60	1.6	153*	151*	-60	47*	30	-22	-74	175*	114	74
CC(=Nc1ccc(C)cc1)c1sc2ccccc2c1O	54	4.8*	154*	197*	-59	56*	10	-35	-153	248*	104	88
COc1ccc(-c2csc(N3C(=N)SCC3=O)n2)cc1	62	4.9*	164*	74	-72	50*	-14	-37	-191	294*	104	112*
COc1ccc(C(=O)NC(Nc2ccccc2)C(Cl)(Cl)Cl)cc1 (stereo unspecified)	77	0.68	96	-9	5	37	nt	nt	nt	nt	nt	nt
CC(=O)CSc1nc2ccccc2o1	101	1.6	106	27	-6	2	nt	nt	nt	nt	nt	nt
CC1C/C(=C/c2ccccn2)C(=O)/C(=C/c2ccccn2)C1 (stereo unspecified)	53	0.15	235*	-98	-142	56*	36	-19	-45	120	87	79
Cn1c(SCc2ccccn2)nnc1-c1cnccn1	109	1.4	106	14	-5	-4	nt	nt	nt	nt	nt	nt
O=C(/C=C\Nc1ccc2c(c1)OCO2)c1ccc(Cl)s1	53	0.96	157*	164*	-66	62*	14	10	-97	200*	88	83
O=c1oc2ccccc2c(Nc2cc3ccccc3cc2O)c1[N+](=O)[O-]	141*	2.4	105	77	-8	-45	nt	nt	nt	nt	nt	nt	STAT3 act-2=171*;NFkB act STAT3ct=112;STAT1 act-2=117
Cc1ccc(S(=O)(=O)N2CCCC(C(=O)Nc3ccc(C(=O)O)cc3)C2)cc1Cl (stereo unspecified)	97	1.2	93	18	7	8	nt	nt	nt	nt	nt	nt
CC1CCCC(C)N1C(=O)Cn1cc(/C=C2/C(=O)Nc3ccccc32)c2ccccc21 (stereo unspecified)	158*	0.56	102	10	-4	-70	nt	nt	nt	nt	nt	nt	STAT3 act-2=151*;NFkB act STAT3ct=99;STAT1 act-2=103
Cc1ccc(S(=O)(=O)/N=C2/C=C(Sc3ncn[nH]3)C(=O)c3ccccc32)cc1	141*	0.83	87	-64	15	-52	nt	nt	nt	nt	nt	nt	STAT3 act-2=132;NFkB act STAT3ct=107;STAT1 act-2=83
CC(C)(C)C1C/C(=C/c2ccccn2)C(=O)/C(=C/c2ccccn2)C1 (stereo unspecified)	62	0.18	221*	-95	-132	48*	22	52*	-113	199*	32	72
Cc1ccc(-n2c(-c3ccccc3)c[n+]3c2CCC3)cc1	51	0.69	76	1	26	62*	50*	2	23*	nt	nt	nt
COc1ccccc1Nc1nc2ccccc2[nH]1	89	1.7	108	46	-9	18	nt	nt	nt	nt	nt	nt
O=C(N/N=C/c1ccc2c(c1)OCO2)c1ccc2c(c1)OCCO2	109	2.9	116	70	-17	-13	nt	nt	nt	nt	nt	nt
Cc1cc(C(=O)O)c(C)n1-c1ccccc1	110	1.1	109	0	-10	-11	nt	nt	nt	nt	nt	nt
COc1cccc2sc(Nc3nnc(-c4ccc(F)cc4)o3)nc12	159*	0.99	104	10	-4	-60	nt	nt	nt	nt	nt	nt	STAT3 act-2=148*;NFkB act STAT3ct=111;STAT1 act-2=109
Cc1cc(C)n2nc3ccccc3c2n1	120	1.5	102	-9	-3	-19	nt	nt	nt	nt	nt	nt
COc1cc2c(cc1NC(=O)c1cccnc1)oc1ccccc12	109	2	125	49	-28	-11	nt	nt	nt	nt	nt	nt
